Source: PubChem (several laboratories)
hERG protect: compounds protecting human hERG from proarrhythmic drug block; Q12809; CHO-hERG, FluxOR thallium flux, dofetilide IC70 present; activation (rescue from dofetilide block), less the hit threshold, % at 10 µM; 0.51% of 310,000 active;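 active = activation above the mean of controls blocked by dofetilide plus 5 SD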;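 also: thallium influx through hERG after potassium depolarization seen as dye fluorescence rise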
KCNQ1 act: human KCNQ1 channel potentiation or activation; 0.35% of 310,000 active; B-score at 10 µM; P51787; CHO-K1 KCNQ1, thallium flux FluxOR fluorescence; stronger effect = higher value;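 active = fluorescence ratio B-score, a plate-corrected score, at least three library SD, with initial intensity B-score within 5 SD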
Target sequence (P51787 whole entry, looked up): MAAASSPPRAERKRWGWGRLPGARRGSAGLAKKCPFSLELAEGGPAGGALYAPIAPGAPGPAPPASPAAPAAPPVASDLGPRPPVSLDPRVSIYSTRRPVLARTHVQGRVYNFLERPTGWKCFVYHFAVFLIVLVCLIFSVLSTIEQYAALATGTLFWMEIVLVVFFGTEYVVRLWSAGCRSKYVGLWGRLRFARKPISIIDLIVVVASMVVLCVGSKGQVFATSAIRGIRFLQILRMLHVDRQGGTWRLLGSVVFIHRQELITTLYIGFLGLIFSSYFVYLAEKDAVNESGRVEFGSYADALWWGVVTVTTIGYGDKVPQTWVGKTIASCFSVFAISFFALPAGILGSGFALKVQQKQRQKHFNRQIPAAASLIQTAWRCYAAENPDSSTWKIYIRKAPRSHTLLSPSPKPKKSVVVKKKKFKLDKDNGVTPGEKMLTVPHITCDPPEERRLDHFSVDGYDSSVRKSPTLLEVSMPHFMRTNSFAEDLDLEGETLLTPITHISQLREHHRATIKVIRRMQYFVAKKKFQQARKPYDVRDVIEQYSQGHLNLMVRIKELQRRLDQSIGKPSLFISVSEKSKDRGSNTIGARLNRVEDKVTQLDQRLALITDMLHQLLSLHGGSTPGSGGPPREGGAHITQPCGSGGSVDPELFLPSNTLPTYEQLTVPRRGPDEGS
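System: Stable KCNQ1 CHO-K1 line | Incubation: 90 min dye loading and 20 min compound exposure, both at room temperature | Measure: Ratio B score | Medium: Assay buffer for compound exposure, DMSO matched across wells | Compound dosing: Single-concentration screen | Probe or stimulus: K+/Tl+ depolarizing stimulus | Measured by: Kinetic FluxOR fluorescence, 10 s baseline plus 110 s post-stimulus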
Cl transport mod: modulates chloride dependent transport by human KCC2; Q9H2X9; KCC2 cells, thallium flux FluoZin-2 fluorescence; B-score of Tl+ flux slope (higher = more flux/activation; lower = inhibition) at 10 µM; 2.2% of 190,000 active; AID 1456;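 active = thallium flux slope and its plate-corrected score both differing from the plate sample mean at a set confidence after two filtering rounds, in either direction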;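 also: slope of fluorescence scaled to starting intensity during 10 to 20 s after thallium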
AI-2 QS modul: modulators of Vibrio harveyi AI-2 quorum sensing system. activity change, % at 7.5 µM. Vibrio harveyi JMH597 AI-2 luminescence/OD600 ratio, 9 h; stronger effect = lower value; strain lacks LuxN and CqsS sensors; 0 = neutral-control median. AID 2094. 0.4% of 300,000 active; in the data active = activity change below about -75%, passing the limit was not always enough; inconclusive = no clear call, values can overlap the other calls;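 also: luminescence divided by OD600 gain over 9 h not by final OD600 alone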
Mot1-301 SUMO: blocks SUMOylation pathway, rescuing yeast Mot1-301 growth | S. cerevisiae Mot1-301 growth rescue, ATP luminescence, 38.5C; percent above DMSO median, 100 means doubled | growth rescue, % at 18.8 µM | 1% of 320,000 active;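 active = every valid replicate shows activation above 250% relative to neutral control wells; inactive = the rest, any valid replicate at or below 250%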;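 also: OY570 slx delta 5 strain wells were the positive control but not used for scaling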
KCNQ1 block: human KCNQ1 channel inhibition; CHO-K1 KCNQ1, FluxOR thallium flux fluorescence; stronger effect = higher value; B-score at 10 µM; 1.3% of 310,000 active; AID 2642;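 active = compounds whose thallium flux B-score, printed positive for inhibition, exceeds three library SD while starting fluorescence stays within three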;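 also: channel opened by potassium depolarization with thallium stimulus after 20 min compound exposure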
Active calls of the source: *; i = inactive; u = inconclusive; x = not tested or not shown. Rows were chosen to be rich in hits. Some 4.2% of all compounds tested hit in one or more screens of this group.

SMILES	hERG protect	KCNQ1 act	Cl transport mod	AI-2 QS modul	Mot1-301 SUMO	KCNQ1 block
NC(=O)Nc1ccc(C(=O)OCC(=O)Nc2ccc(Cl)cn2)cc1	-6	i	-1.1	8	-12	i
Cc1ccc(NC(=O)COc2ncnc3sccc23)cc1S(=O)(=O)N(C)C	-8	i	0.35	-78*	4	i
O=C(C1CCCN(S(=O)(=O)c2cccc3nonc23)C1)N1CCN(c2ccccc2Cl)CC1 (stereo not drawn)	-1	i	-1.2	32	115	i
CCn1c(C)nc2cc(C(=O)NNC(=S)NC(=O)c3ccc(OC)cc3)ccc21	-5	i	-0.43	-85*	7	i
O=[N+]([O-])c1ccc(S(=O)(=O)NCC2CC3CCC2C3)cc1 (stereo not drawn)	-3	i	x	30	26	7*
O=C(CCSCc1ccccc1Cl)NCc1cccs1	5.0*	i	-1.5	-3	-14	i
COc1ccc(-c2csc(=Nc3c(C)n(C)n(-c4ccccc4)c3=O)n2C(C)(C)C)cc1	5.1*	i	-0.36	11	-1	i
CCOC(=O)c1c(NS(=O)(=O)c2cccc(OC)c2)sc2c1CCC2	-4	i	38*	35	6	i
O=C(O)c1cccc(Cn2c(Cl)c(/C=N/Nc3ccccc3)sc2=O)c1	-4	i	-2.4	41	279*	i
O=c1[nH]c(CSc2nc(-c3ccccc3)cs2)nc2ccccc12	-7	i	-0.21	14	-2	i
O=c1nc2ccc(Cl)cn2c2ccc(S(=O)(=O)N3CCCCC3)cc12	0	i	x	15	-22	i
Cc1ccc(S(=O)(=O)c2nnn(-c3cccc(F)c3)c2N)cc1	-14	i	1.4	-97*	-12	i
COc1ccccc1NC(=O)CSc1nc2ccccc2cc1Cc1ccccc1	-8	i	0.03	5	-3	i
COc1ccc(C(=O)Oc2ccc(/C=N/Nc3ccc(Cl)c(C(=O)O)c3)cc2OC)cc1	-4	i	x	60	40	i
CC(=O)[C@]1(O)Cc2c(O)c3c(c(O)c2[C@@H](O[C@H]2C[C@H](N)[C@H](O)[C@H](C)O2)C1)C(=O)c1ccccc1C3=O	-49	i	x	2	-20	21*
O=[N+]([O-])c1cnc(Sc2ccncn2)s1	-29	i	-3.3	-88*	44	i
O=C1[C@H]2[C@@H](c3ccc(F)cc3)N3C(=O)N(c4cccc(Cl)c4)C(=O)[C@@]3(Cc3ccccc3)[C@H]2C(=O)N1C1CCCCC1	-3	i	x	25	80	7*
CC(C)Cc1ccc(C(C)C(N)=NCCc2ccccc2)cc1 (stereo not drawn)	-22	i	x	16	-1	9*
CC(C)(C)OC(=O)NCCc1nnc(SCC(N)=O)o1	-20	i	0.37	13	14	i
COC(=O)C1=C(C)NC2=C(C(=O)c3ccccc32)C1c1cccc(OC)c1 (stereo not drawn)	-9	i	-0.68	27	-25	i
COc1ccc(OC)c(-c2cc(C(=O)Nc3ccc(F)cc3F)no2)c1	-12	i	-0.03	-4	i	i
Cc1cc(NC(=O)c2cccnc2Cl)ccc1NC(=O)c1cc2ccccc2o1	-5	i	x	18	21	i
Cc1cccc(C(=O)N=c2c(C#N)cc3c(=O)n4cccc(C)c4nc3n2Cc2ccco2)c1	-17	i	0.017	16	-13	7*
O=C(Nc1ccc(Cl)cc1)Nc1ccon1	-11	i	x	24	-17	i
Fc1cccc2sc(Nc3nc4ccccc4s3)nc12	13*	i	12*	17	-6	i
SMILES	hERG protect	KCNQ1 act	Cl transport mod	AI-2 QS modul	Mot1-301 SUMO	KCNQ1 block
O=C1NC(=S)/C(=C\c2ccc(-c3ccccc3Cl)o2)S1	2	i	25*	1	-7	i
CCOc1ccc(OCCSc2ccc(S(=O)(=O)N3CCN(C)CC3)cn2)cc1	x	x	x	x	295*	x
C/C(=N\OCc1ccc(C#N)cc1)c1ccccc1	-4	i	-0.59	17	346	i
CC(NC(=O)c1cccc(S(=O)(=O)N2CCN(C)CC2)c1)c1ccc(Cl)cc1Cl (stereo not drawn)	-24	i	x	6	4	i
O=C(Nc1ccccc1F)c1ccc([N+](=O)[O-])s1	0	i	1.1	-115*	-34	i
CC(=O)Oc1c(I)cc(I)cc1C(=O)Nc1ccc(Cl)cc1	-16	i	x	-4	0	7*
Cn1c(=S)[nH]c2sc3c(c2c1=O)CCC(C(C)(C)C)C3 (stereo not drawn)	57*	80*	x	24	-6	i
O=[N+]([O-])C1C(c2ccccc2)=NOC1c1ccccc1O (stereo not drawn)	-3	i	x	28	3	i
CCn1c(C)c(C(C)=O)c(N2CCN(c3cccc(Cl)c3)CC2)nc1=S	-8	i	-0.12	5	585*	i
COc1ccc(-n2nnnc2S(=O)(=O)CC(=O)N2CCCCC2)cc1	x	x	x	x	486*	x
COC(=O)c1cc(CSc2nc3ccccc3c(=O)n2C)oc1C	-7	i	x	31	5	i
CCNC(=S)NNC(=O)c1cc(-c2cccc(OC)c2)nc2ccccc12	-20	i	-0.81	19	-22	6*
COc1ccc(C(=O)C[n+]2cc(-c3ccc(OC)cc3)n3c2CCCC3)cc1	-5	i	0.17	7	7	i
CC1CCc2c(C(=O)OCC(=O)Nc3cccc(S(=O)(=O)N4CCCCCC4)c3)csc2C1 (stereo not drawn)	-4	i	0.76	6	-2	i
CCOC(=O)C1=C(COC(=O)c2ccc([N+](=O)[O-])o2)NC(=O)NC1C (stereo not drawn)	x	x	x	x	4	x
Cc1ccc(NC(=O)CSCC(=O)NCCc2ccccc2)c(C)c1	x	x	x	x	23	x
COc1ccc(N2CCN(c3oc(Cc4cccc5ccccc45)nc3C#N)CC2)cc1	-6	i	0.63	12	-4	i
Clc1ccc(Cn2nnc(-c3ccccc3)n2)cc1	-4	i	-0.78	-81*	-11	i
Cc1ccc(OCCSc2nc(NC(C)C)nc(NC(C)C)n2)cc1	-16	i	-0.2	28	-18	6*
c1ccc2c(c1)CCN(c1ncnc3c1[nH]c1ccccc13)C2	-27	i	x	5	-20	11*
c1ccc(CN2CN=C(Nc3nc4ccccc4s3)NC2)cc1	-12	i	-0.02	14	62	i
CC(=O)c1cccc(NC(=O)CN2C(=O)C(=O)N(Cc3ccco3)C2=O)c1	x	x	x	x	5	x
CCc1nn2cc(C(=O)c3cc(Cl)ccc3O)cnc2c1-c1ccc(F)cc1	-10	i	-0.62	19	279	8*
